Laboratory results taken from the array DNA melting data of Ke et al. (doi:10.1101/2024.01.08.574731).

Tests used:
[1] = folding enthalpy; higher = less favourable; fluorescence melt of hairpins on a sequencing array, two-state fit; conditions: sodium 0.088 M
Outline: (§1)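 Bootstrapped two-state fits yielded melting temperature and folding enthalpy for library hairpins. Cy3 fluorescence, with annealed Cy3 and quencher oligos, was imaged on a sequenced MiSeq flow cell in 50 mM Na-HEPES pH 8.0, 25 mM NaCl in 2.5 °C steps up to 60 °C, and normalised to pre-quench Cy3 and to control constructs. Four replicates were combined by inverse variance, and fitted temperatures were raised by 9.35 °C to match UV melts.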

[2] = melting temperature; fluorescence melt of hairpins on a sequencing array, two-state fit, raised by 9.35 °C to match UV melts; conditions: sodium 0.088 M
Outline: as §1

GTGTAAGGAAACTCACAC ((((.((....)).))))
folding enthalpy [1]: -16.9 kcal/mol
Tm [2]: 32.8 °C

GGCTACCCGAAAGGGGCC (((..(((....))))))
folding enthalpy [1]: -18.9 kcal/mol
Tm [2]: 50.6 °C

GATCTGTTTCAGATC ((((((...))))))
folding enthalpy [1]: -34.5 kcal/mol
Tm [2]: 50.5 °C

GTCATTACGAAAGTAGAC (((..(((....))))))
folding enthalpy [1]: -9.42 kcal/mol
Tm [2]: 26.7 °C

GACCTGCGAAAGCAGTC (((.(((....))))))
folding enthalpy [1]: -12.2 kcal/mol
Tm [2]: 48.5 °C

GGTTAGGGAAACTTGACC (((.(.(....).).)))
folding enthalpy [1]: -18.9 kcal/mol
Tm [2]: 28 °C

GGCAACGGAAACGTCGCC (((.(((....))).)))
folding enthalpy [1]: -46.8 kcal/mol
Tm [2]: 52.8 °C

GCGCCCGAAAGGGGCCGC ((((((....)))..)))
folding enthalpy [1]: -16.4 kcal/mol
Tm [2]: 61.4 °C

GGCCACGCGAAAGCGGCC (((..(((....))))))
folding enthalpy [1]: -19 kcal/mol
Tm [2]: 62.5 °C

GATCGCACCAGCGATC ((((((....))))))
folding enthalpy [1]: -31.2 kcal/mol
Tm [2]: 69.3 °C

GAGTTCCGAAAGGACTC (((.(((....))))))
folding enthalpy [1]: -22.1 kcal/mol
Tm [2]: 49.2 °C

GATCTTCCAGAAGATC ((((((....))))))
folding enthalpy [1]: -33.7 kcal/mol
Tm [2]: 46 °C

GATCCCCGACGGGATC ((((((....))))))
folding enthalpy [1]: -27.3 kcal/mol
Tm [2]: 56.8 °C

GCCAACCGAAAGGTAGGC (((.(((....))).)))
folding enthalpy [1]: -39.1 kcal/mol
Tm [2]: 60.4 °C

GATCTTCGCGAAGATC ((((((....))))))
folding enthalpy [1]: -59 kcal/mol
Tm [2]: 55.3 °C

GTCGGGACGAAAGTCGAC (((..(((....))))))
folding enthalpy [1]: -18.9 kcal/mol
Tm [2]: 47.5 °C

GATCGGAAAACCGATC ((((((....))))))
folding enthalpy [1]: -35.5 kcal/mol
Tm [2]: 51.2 °C

GATCAAATCCTTGATC ((((((....))))))
folding enthalpy [1]: -35.8 kcal/mol
Tm [2]: 42.1 °C

GATCGGATGACCGATC ((((((....))))))
folding enthalpy [1]: -29.8 kcal/mol
Tm [2]: 55.8 °C

CGGCAACGGAAACGTCCG (((..(((....))))))
folding enthalpy [1]: -13 kcal/mol
Tm [2]: 39.2 °C

GCTGCCCGAAAGGGTAGC (((.(((....))).)))
folding enthalpy [1]: -40.5 kcal/mol
Tm [2]: 69 °C

GATCGTGGAAACACGATC (((((((....)))))))
folding enthalpy [1]: -41.2 kcal/mol
Tm [2]: 66.3 °C

GCGAACGAAAGTTTACGC ((((((....)))..)))
folding enthalpy [1]: -21.2 kcal/mol
Tm [2]: 43 °C

GACCATGAAAATGGTC ((((((....))))))
folding enthalpy [1]: -36.9 kcal/mol
Tm [2]: 61.8 °C

GCACTCGAAAGAGTTGC ((((((....))).)))
folding enthalpy [1]: -22.3 kcal/mol
Tm [2]: 51.4 °C

GTTTGAGGAAACTCAAAC (((((((....)))))))
folding enthalpy [1]: -36.8 kcal/mol
Tm [2]: 55.8 °C

GACATCCGAAAGGAAGTC (((.(((....))).)))
folding enthalpy [1]: -36.6 kcal/mol
Tm [2]: 48.8 °C

GGCAACGAAAGTTAAGCC ((((((....)))..)))
folding enthalpy [1]: -24 kcal/mol
Tm [2]: 45.7 °C

GGGAGCGAAAGCTATCCC ((((((....)))..)))
folding enthalpy [1]: -16.6 kcal/mol
Tm [2]: 48 °C

GGTGTGGGAAACTACGCC ((.((.(....).)).))
folding enthalpy [1]: -29.6 kcal/mol
Tm [2]: 43.4 °C

GCGAAGCGAAAGCAGCGC (((..((....))..)))
folding enthalpy [1]: -16.6 kcal/mol
Tm [2]: 57.7 °C

GATCCATCAATGGATC ((((((....))))))
folding enthalpy [1]: -44 kcal/mol
Tm [2]: 52.3 °C

GGTCTTGGAAACAGGACC ((((.((....)).))))
folding enthalpy [1]: -36.3 kcal/mol
Tm [2]: 49.2 °C

GAGAAGCCGAAAGGCCTC (((..(((....))))))
folding enthalpy [1]: -12.7 kcal/mol
Tm [2]: 37.4 °C

ACAGTGAAAACTGT (((((....)))))
folding enthalpy [1]: -19.2 kcal/mol
Tm [2]: 45.7 °C

GATCGATTAGTCGATC ((((((....))))))
folding enthalpy [1]: -54.5 kcal/mol
Tm [2]: 53.2 °C

GTTCGCGAAAGCGAGAAC ((((((....)))..)))
folding enthalpy [1]: -9.97 kcal/mol
Tm [2]: 42.3 °C

GTCTTCGAAAGAAAGGAC ((((((....)))..)))
folding enthalpy [1]: -10.7 kcal/mol
Tm [2]: 26.7 °C

GGCTAGCCGAAAGGCGCC (((..(((....))))))
folding enthalpy [1]: -15.9 kcal/mol
Tm [2]: 59 °C

GGGTCGCGAAAGCGCCCC (((.(((....))).)))
folding enthalpy [1]: -18.6 kcal/mol
Tm [2]: 66.8 °C

GTGTATGGAAACATATAC ((.((((....)))).))
folding enthalpy [1]: -37 kcal/mol
Tm [2]: 37.8 °C

GGAGACGCGAAAGCGTCC (((..(((....))))))
folding enthalpy [1]: -7.09 kcal/mol
Tm [2]: 45.3 °C

GCACGCGAAAGCGATGC ((((((....))).)))
folding enthalpy [1]: -21.3 kcal/mol
Tm [2]: 65.2 °C

GATCCCCGGGGGATC ((((((...))))))
folding enthalpy [1]: -35.3 kcal/mol
Tm [2]: 60.9 °C

GCCGAAGGAAACTCCGGC ((((.((....)).))))
folding enthalpy [1]: -28 kcal/mol
Tm [2]: 48.3 °C

GATCACCAGGTGATC ((((((...))))))
folding enthalpy [1]: -26.5 kcal/mol
Tm [2]: 54.8 °C
